In ChEMBL document CHEMBL4311951, “Potent and Preferential Degradation of CDK6 via Proteolysis Targeting Chimera Degraders” (J Med Chem, 2019):
pIC50: −log10 of the molar value. Activity calls are given as the source filed them. The calls are words filed in the database; no cut-off is given here.

Key:
[1] = target: Protein cereblon/Cyclin-dependent kinase 6 (Homo sapiens, UniProt Q00534+Q96SW2); experiment: Induction of CRBN-mediated CDK6 degradation in human U251 cells after 24 hrs by immunoblot analysis; format: cell-based
[2] = target: T1, von Hippel-Lindau disease tumor suppressor/Cyclin-dependent kinase 6 (Homo sapiens) (UniProt Q00534+P40337); experiment: Induction of VHL-mediated CDK6 degradation in human DAOY cells at 1 uM after 24 hrs by immunoblot analysis; format: cell-based
T1 sequence (P40337 whole entry, looked up): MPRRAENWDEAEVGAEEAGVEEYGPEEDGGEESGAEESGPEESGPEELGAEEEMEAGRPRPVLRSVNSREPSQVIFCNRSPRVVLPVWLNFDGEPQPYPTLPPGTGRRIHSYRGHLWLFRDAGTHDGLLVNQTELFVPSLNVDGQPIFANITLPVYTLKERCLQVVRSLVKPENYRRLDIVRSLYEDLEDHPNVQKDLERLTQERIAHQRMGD
T1 sequence (Q00534 whole entry, looked up): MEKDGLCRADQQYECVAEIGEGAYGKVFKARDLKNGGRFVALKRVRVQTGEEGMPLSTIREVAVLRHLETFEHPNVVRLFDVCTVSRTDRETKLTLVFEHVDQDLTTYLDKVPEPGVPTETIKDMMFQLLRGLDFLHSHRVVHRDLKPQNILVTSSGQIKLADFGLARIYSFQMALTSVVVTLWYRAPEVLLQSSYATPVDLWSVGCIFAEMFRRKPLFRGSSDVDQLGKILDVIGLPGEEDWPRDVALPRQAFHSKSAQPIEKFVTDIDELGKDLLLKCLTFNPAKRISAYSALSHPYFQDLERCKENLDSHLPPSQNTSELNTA
Method in brief: (§1)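 Medulloblastoma DAOY cells treated 24 h with PROTACs at 1 μM; CDK6 levels then assessed by immunoblot. Palbociclib at 500 nM and 1 μM as positive control.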

[3] = target: von Hippel-Lindau disease tumor suppressor/Cyclin-dependent kinase 4 (Homo sapiens) (UniProt P11802+P40337); experiment: Induction of VHL-mediated CDK4 degradation in human U251 cells at 1 uM after 24 hrs by immunoblot analysis; format: cell-based
Chain of von Hippel-Lindau disease tumor suppressor/Cyclin-dependent kinase 4 (Homo sapiens) (P11802 2-303 limits assumed): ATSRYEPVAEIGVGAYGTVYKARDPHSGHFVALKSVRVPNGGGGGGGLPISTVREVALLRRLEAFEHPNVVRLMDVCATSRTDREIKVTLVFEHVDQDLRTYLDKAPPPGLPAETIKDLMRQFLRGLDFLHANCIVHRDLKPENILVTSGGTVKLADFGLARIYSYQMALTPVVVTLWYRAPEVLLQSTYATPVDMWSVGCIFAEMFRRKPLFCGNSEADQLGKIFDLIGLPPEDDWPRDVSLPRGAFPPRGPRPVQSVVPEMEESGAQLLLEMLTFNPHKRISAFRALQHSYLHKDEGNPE
Chain of von Hippel-Lindau disease tumor suppressor/Cyclin-dependent kinase 4 (Homo sapiens) (P40337 whole entry partner): as the sequence (P40337 whole entry, looked up) above

[4] = target: T1, von Hippel-Lindau disease tumor suppressor/Cyclin-dependent kinase 6 (Homo sapiens); experiment: Induction of VHL-mediated CDK6 degradation in human U251 cells at 1 uM after 24 hrs by immunoblot analysis; format: cell-based
RPMI-8226 = experiment: Antiproliferative activity against human RPMI8226 cells after 84 hrs by CCK8 assay; format: functional, cell-based
Method in brief: (§2)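 Suspension haematopoietic lines seeded in triplicate in 96-well plates; drug stock added immediately to the final concentrations. After 84 h culture, CCK-8 reagent added and absorbance at OD450 nm read after 2 h incubation.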

MM1.S = experiment: Antiproliferative activity against human MM1S cells after 84 hrs by CCK8 assay; format: functional, cell-based; method in brief: as §2
JeKo-1 = experiment: Antiproliferative activity against human JeKo1 cells after 84 hrs by CCK8 assay; format: functional, cell-based; method in brief: as §2
[5] = (§3) Antiproliferative activity against human Mino cells after 84 hrs by CCK8 assay; format: functional, cell-based; method in brief: as §2
HL-60 = experiment: Antiproliferative activity against human HL60 cells after 84 hrs by CCK8 assay; format: functional, cell-based; method in brief: as §2
THP-1 = experiment: Antiproliferative activity against human THP1 cells after 84 hrs by CCK8 assay; format: functional, cell-based; method in brief: as §2
[6] = target: T2, E3 ubiquitin-protein ligase Mdm2/CDK6 (Homo sapiens) (UniProt Q00987+Q00534); experiment: Induction of MDM2-mediated CDK6 degradation in human U251 cells at 1 uM after 24 hrs by immunoblot analysis; format: cell-based
T2 sequence (Q00534 whole entry, looked up): as the sequence (Q00534 whole entry, looked up) above
T2 sequence (Q00987 whole entry, looked up): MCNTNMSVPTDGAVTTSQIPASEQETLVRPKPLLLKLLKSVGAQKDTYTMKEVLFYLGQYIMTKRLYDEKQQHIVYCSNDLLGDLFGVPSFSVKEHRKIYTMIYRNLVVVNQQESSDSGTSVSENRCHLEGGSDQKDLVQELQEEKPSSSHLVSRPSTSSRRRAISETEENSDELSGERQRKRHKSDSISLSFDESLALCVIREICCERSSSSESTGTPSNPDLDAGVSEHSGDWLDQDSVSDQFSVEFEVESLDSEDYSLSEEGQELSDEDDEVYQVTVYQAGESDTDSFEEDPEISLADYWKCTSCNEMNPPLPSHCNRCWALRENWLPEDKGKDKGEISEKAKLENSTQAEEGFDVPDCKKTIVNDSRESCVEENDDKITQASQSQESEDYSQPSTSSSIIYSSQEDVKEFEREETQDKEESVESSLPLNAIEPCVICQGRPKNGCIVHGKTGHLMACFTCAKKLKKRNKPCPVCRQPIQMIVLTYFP

[7] = target: T2, E3 ubiquitin-protein ligase Mdm2/CDK6 (Homo sapiens); experiment: Induction of MDM2-mediated CDK6 degradation in human DAOY cells at 1 uM after 24 hrs by immunoblot analysis; format: cell-based; method in brief: as §1
[8] = tested on: E3 ubiquitin-protein ligase Mdm2/Cyclin-dependent kinase 4 (Homo sapiens); experiment: Induction of MDM2-mediated CDK4 degradation in human U251 cells at 1 uM after 24 hrs by immunoblot analysis
Daoy = experiment: Induction of cIAP-mediated CDK6 degradation in human DAOY cells at 1 uM after 24 hrs by immunoblot analysis; format: cell-based; method in brief: as §1
Homo sapiens [9] = organism: Homo sapiens; experiment: Induction of cIAP-mediated CDK4 degradation in human U251 cells at 1 uM after 24 hrs by immunoblot analysis; format: cell-based
Homo sapiens [10] = organism: Homo sapiens; experiment: Induction of cIAP-mediated CDK6 degradation in human U251 cells at 1 uM after 24 hrs by immunoblot analysis; format: cell-based
[11] = target: Protein cereblon/Cyclin-dependent kinase 4 (Homo sapiens, UniProt P11802+Q96SW2); experiment: Induction of CRBN-mediated CDK4 degradation in human U251 cells after 24 hrs by immunoblot analysis; format: cell-based
Chain of Protein cereblon/Cyclin-dependent kinase 4 (P11802 whole entry): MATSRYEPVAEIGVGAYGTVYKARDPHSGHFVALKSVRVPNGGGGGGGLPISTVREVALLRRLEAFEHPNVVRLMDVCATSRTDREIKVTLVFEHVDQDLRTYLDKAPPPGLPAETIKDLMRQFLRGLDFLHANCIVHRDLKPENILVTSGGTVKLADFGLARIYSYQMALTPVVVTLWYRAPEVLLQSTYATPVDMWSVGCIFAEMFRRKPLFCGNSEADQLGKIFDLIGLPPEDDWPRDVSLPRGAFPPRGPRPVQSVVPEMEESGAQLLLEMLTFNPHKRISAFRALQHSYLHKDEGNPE
Chain of Protein cereblon/Cyclin-dependent kinase 4 (Q96SW2 whole entry): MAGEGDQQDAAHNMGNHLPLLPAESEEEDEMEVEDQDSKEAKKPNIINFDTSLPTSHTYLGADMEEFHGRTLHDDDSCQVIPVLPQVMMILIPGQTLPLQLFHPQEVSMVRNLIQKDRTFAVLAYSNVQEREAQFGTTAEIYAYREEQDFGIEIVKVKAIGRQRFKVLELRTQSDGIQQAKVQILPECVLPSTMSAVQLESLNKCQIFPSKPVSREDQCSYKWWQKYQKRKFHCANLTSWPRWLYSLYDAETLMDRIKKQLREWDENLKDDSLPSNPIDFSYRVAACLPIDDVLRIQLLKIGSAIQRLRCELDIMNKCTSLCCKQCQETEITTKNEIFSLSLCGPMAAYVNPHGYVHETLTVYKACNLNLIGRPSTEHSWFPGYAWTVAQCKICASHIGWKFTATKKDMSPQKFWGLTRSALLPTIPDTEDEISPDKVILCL

Homo sapiens [12] = organism: Homo sapiens; experiment: as §3; format: functional, cell-based; method in brief: as §2

With `CN(C)C(=O)c1cc2cnc(Nc3ccc(N4CCN(Cc5cn(CCOCCOCCOCCNc6cccc7c6C(=O)N(C6CCC(=O)NC6=O)C7=O)nn5)CC4)cn3)nc2n1C1CCCC1` (configuration not stated) the Activity [1] was “inactive”.
For `CC(=O)c1c(C)c2cnc(Nc3ccc(N4CCN(Cc5cn(CCOCCOCCOCCOCCNC(=O)CCC(=O)N[C@H](C(=O)N6C[C@H](O)C[C@H]6C(=O)NCc6ccc(-c7scnc7C)cc6)C(C)(C)C)nn5)CC4)cn3)nc2n(C2CCCC2)c1=O`, the Activity [2] was “inactive”, the Activity [3] was “inactive” and the Activity [4] was “inactive”.
For `CC(=O)c1c(C)c2cnc(Nc3ccc(N4CCN(Cc5cn(CCOCCNC(=O)CCC(=O)N[C@H](C(=O)N6C[C@H](O)C[C@H]6C(=O)NCc6ccc(-c7scnc7C)cc6)C(C)(C)C)nn5)CC4)cn3)nc2n(C2CCCC2)c1=O`, the Activity [2] was “inactive”, the Activity [3] was “inactive” and the Activity [4] was “inactive”.
In the case of `CC(=O)c1c(C)c2cnc(Nc3ccc(N4CCNCC4)cn3)nc2n(C2CCCC2)c1=O` [PALBOCICLIB], the Activity (RPMI-8226) was “Active”, the pIC50 (MM1.S) was 6.70 and the Activity (JeKo-1) was “Active”. For the same molecule, the pIC50 [5] was 7.35, the Activity (HL-60) was “Active” and the Activity (THP-1) was “Active”.
In the case of `COc1ccc(C2=N[C@H](c3ccc(Cl)cc3)[C@H](c3ccc(Cl)cc3)N2C(=O)N2CCN(CC(=O)NCCOCCOCCn3cc(CN4CCN(c5ccc(Nc6ncc7c(C)c(C(C)=O)c(=O)n(C8CCCC8)c7n6)nc5)CC4)nn3)CC2)c(OC(C)C)c1`, the Activity [6] was “inactive”, the Activity [7] was “inactive” and the Activity [8] was “inactive”.
In the case of `CC(=O)c1c(C)c2cnc(Nc3ccc(N4CCN(Cc5cn(CCOCCNC(=O)[C@H](CC(C)C)NC(=O)[C@@H](O)[C@H](N)Cc6ccccc6)nn5)CC4)cn3)nc2n(C2CCCC2)c1=O`, the Activity (Daoy) was “inactive”, the Activity (Homo sapiens [9]) was “inactive” and the Activity (Homo sapiens [10]) was “inactive”.
In the case of `Cc1nc2c(F)cc(-c3nc(Nc4ccc(CN5CCN(Cc6cn(CCOCCOCCNc7cccc8c7C(=O)N(C7CCC(=O)NC7=O)C8=O)nn6)CC5)cn4)ncc3F)cc2n1C(C)C` (configuration not stated), the DC50 [1] was 130 nM and the DC50 [11] was > 500 nM.
In the case of `COc1ccc(C2=N[C@H](c3ccc(Cl)cc3)[C@H](c3ccc(Cl)cc3)N2C(=O)N2CCN(CC(=O)NCCOCCOCCOCCn3cc(CN4CCN(c5ccc(Nc6ncc7c(C)c(C(C)=O)c(=O)n(C8CCCC8)c7n6)nc5)CC4)nn3)C(=O)C2)c(OC(C)C)c1`, the Activity [6] was “inactive”, the Activity [7] was “inactive” and the Activity [8] was “inactive”.
In the case of `Cc1nc2c(F)cc(-c3nc(Nc4ccc(CN5CCN(Cc6cn(CCOCCNc7cccc8c7C(=O)N(C7CCC(=O)NC7=O)C8=O)nn6)CC5)cn4)ncc3F)cc2n1C(C)C` (configuration not stated), the DC50 [1] was 8.6 nM and the DC50 [11] was > 500 nM.
With `CC(=O)c1c(C)c2cnc(Nc3ccc(N4CCN(CC(=O)NCCOCCNc5cccc6c5C(=O)N(C5CCC(=O)NC5=O)C6=O)CC4)cn3)nc2n(C2CCCC2)c1=O` (configuration not stated) the DC50 [1] was 1.1 nM and the DC50 [11] was > 100 nM.
With `CC(=O)c1c(C)c2cnc(Nc3ccc(N4CCN(Cc5cn(CCCCCCNc6cccc7c6C(=O)N(C6CCC(=O)NC6=O)C7=O)nn5)CC4)cn3)nc2n(C2CCCC2)c1=O` (configuration not stated) the DC50 [1] was 10.6 nM and the DC50 [11] was > 100 nM.
For `CC(=O)c1c(C)c2cnc(Nc3ccc(N4CCN(Cc5cn(CCOCCOCCNC(=O)CCC(=O)N[C@H](C(=O)N6C[C@H](O)C[C@H]6C(=O)NCc6ccc(-c7scnc7C)cc6)C(C)(C)C)nn5)CC4)cn3)nc2n(C2CCCC2)c1=O`, the Activity [2] was “inactive”, the Activity [3] was “inactive” and the Activity [4] was “inactive”.
In the case of `COc1ccc(C2=N[C@H](c3ccc(Cl)cc3)[C@H](c3ccc(Cl)cc3)N2C(=O)N2CCN(CC(=O)NCCOCCn3cc(CN4CCN(c5ccc(Nc6ncc7c(C)c(C(C)=O)c(=O)n(C8CCCC8)c7n6)nc5)CC4)nn3)C(=O)C2)c(OC(C)C)c1`, the Activity [6] was “inactive”, the Activity [7] was “inactive” and the Activity [8] was “inactive”.
With `Cc1nc2c(F)cc(-c3nc(Nc4ccc(CN5CCN(Cc6cn(CCOCCOCCOCCOCCNc7cccc8c7C(=O)N(C7CCC(=O)NC7=O)C8=O)nn6)CC5)cn4)ncc3F)cc2n1C(C)C` (configuration not stated) the DC50 [1] was 146 nM and the DC50 [11] was > 500 nM.
With `CC(=O)c1c(C)c2cnc(Nc3ccc(N4CCN(CC(=O)NCCOCCOCCNc5cccc6c5C(=O)N(C5CCC(=O)NC5=O)C6=O)CC4)cn3)nc2n(C2CCCC2)c1=O` (configuration not stated) the DC50 [1] was 24.2 nM and the DC50 [11] was > 100 nM.
For `CC(=O)c1c(C)c2cnc(Nc3ccc(N4CCN(CCOCCOCCNc5cccc6c5C(=O)N(C5CCC(=O)NC5=O)C6=O)CC4)cn3)nc2n(C2CCCC2)c1=O` (configuration not stated), the DC50 [1] was 1.6 nM and the DC50 [11] was > 50 nM.
In the case of `CCN1C(=O)CCC(N2C(=O)c3cccc(NCCOCCOCCn4cc(CN5CCN(c6ccc(Nc7ncc8c(C)c(C(C)=O)c(=O)n(C9CCCC9)c8n7)nc6)CC5)nn4)c3C2=O)C1=O` (configuration not stated), the Activity (RPMI-8226) was “inactive”, the Activity (MM1.S) was “inactive” and the Activity (JeKo-1) was “inactive”. The Activity (Homo sapiens [12]) was “inactive”, the Activity (HL-60) was “inactive” and the Activity (THP-1) was “inactive”.
With `CN(C)C(=O)c1cc2cnc(Nc3ccc(N4CCN(Cc5cn(CCOCCNc6cccc7c6C(=O)N(C6CCC(=O)NC6=O)C7=O)nn5)CC4)cn3)nc2n1C1CCCC1` (configuration not stated) the Activity [1] was “inactive”.
For `CC(=O)c1c(C)c2cnc(Nc3ccc(N4CCN(Cc5cn(CCOCCOCCOCCNC(=O)CCC(=O)N[C@H](C(=O)N6C[C@H](O)C[C@H]6C(=O)NCc6ccc(-c7scnc7C)cc6)C(C)(C)C)nn5)CC4)cn3)nc2n(C2CCCC2)c1=O`, the Activity [2] was “inactive”, the Activity [3] was “inactive” and the Activity [4] was “inactive”.
For `CCN1C(=O)CCC(N2C(=O)c3cccc(NCCOCCn4cc(CN5CCN(c6ccc(Nc7ncc8c(C)c(C(C)=O)c(=O)n(C9CCCC9)c8n7)nc6)CC5)nn4)c3C2=O)C1=O` (configuration not stated), the Activity (RPMI-8226) was “inactive”, the Activity (MM1.S) was “inactive” and the Activity (JeKo-1) was “inactive”. For the same molecule, the Activity (Homo sapiens [12]) was “inactive”, the Activity (HL-60) was “inactive” and the Activity (THP-1) was “inactive”.
In the case of `CC(=O)c1c(C)c2cnc(Nc3ccc(N4CCN(Cc5cn(CCOCCOCCNC(=O)[C@H](CC(C)C)NC(=O)[C@@H](O)[C@H](N)Cc6ccccc6)nn5)CC4)cn3)nc2n(C2CCCC2)c1=O`, the Activity (Daoy) was “inactive”, the Activity (Homo sapiens [9]) was “inactive” and the Activity (Homo sapiens [10]) was “inactive”.
In the case of `CC(=O)c1c(C)c2cnc(Nc3ccc(N4CCN(Cc5cn(CCOCCOCCOCCNC(=O)[C@H](CC(C)C)NC(=O)[C@@H](O)[C@H](N)Cc6ccccc6)nn5)CC4)cn3)nc2n(C2CCCC2)c1=O`, the Activity (Daoy) was “inactive”, the Activity (Homo sapiens [9]) was “inactive” and the Activity (Homo sapiens [10]) was “inactive”.
With `CC(=O)c1c(C)c2cnc(Nc3ccc(N4CCN(Cc5cn(CCOCCOCCOCCOCCNC(=O)[C@H](CC(C)C)NC(=O)[C@@H](O)[C@H](N)Cc6ccccc6)nn5)CC4)cn3)nc2n(C2CCCC2)c1=O` the Activity (Daoy) was “inactive”, the Activity (Homo sapiens [9]) was “inactive” and the Activity (Homo sapiens [10]) was “inactive”.
With `CC(=O)c1c(C)c2cnc(Nc3ccc(N4CCN(Cc5cn(CCCCC#Cc6cccc7c6C(=O)N(C6CCC(=O)NC6=O)C7=O)nn5)CC4)cn3)nc2n(C2CCCC2)c1=O` (configuration not stated) the DC50 [1] was 81.6 nM and the DC50 [11] was > 100 nM.
For `CC(=O)c1c(C)c2cnc(Nc3ccc(N4CCN(Cc5cn(CCCCCCc6cccc7c6C(=O)N(C6CCC(=O)NC6=O)C7=O)nn5)CC4)cn3)nc2n(C2CCCC2)c1=O` (configuration not stated), the DC50 [1] was 1.7 nM and the DC50 [11] was > 50 nM.
With `CN(C)C(=O)c1cc2cnc(Nc3ccc(N4CCN(Cc5cn(CCOCCOCCNc6cccc7c6C(=O)N(C6CCC(=O)NC6=O)C7=O)nn5)CC4)cn3)nc2n1C1CCCC1` (configuration not stated) the Activity [1] was “inactive”.
